Experimental data reported in ChEMBL document CHEMBL1156768, “The structure-activity relationship of the antimalarial ozonide arterolane (OZ277)” (J Med Chem, 2010).
Converted amounts (≈) assume the structure as drawn.

Assays:
Plasmodium berghei [1] = assay: Antiplasmodial activity against Plasmodium berghei infected in NMRI mice (Mus musculus) assessed as reduction of parasitaemia level at 10 mg/kg, perorally administered 1 day after post-infection measured after 3 days post-infection; type: functional; parameters: scale not given: the % may be the effect or the level left; details: route oral
In short: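 Groups of five NMRI mice infected with P. berghei received a single oral dose on day 1 postinfection. Read-out was percent reduction in parasitemia on day 3 postinfection. Individual measurements differed by less than 10%.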

Plasmodium falciparum [2] = assay: Antimalarial activity against chloroquine-resistant Plasmodium falciparum K1 infected in human A+ erythrocytes assessed as [3H]hypoxanthine incorporation by semiautomated micro dilution assay; type: functional, organism-based
Plasmodium falciparum [3] = assay: Antimalarial activity against chloroquine-sensitive Plasmodium falciparum NF54 infected in human A+ erythrocytes assessed as [3H]hypoxanthine incorporation by semi-automated micro dilution assay; type: functional, organism-based
[4] = Oral bioavailability in Sprague-Dawley rat; type: ADME, organism-based; details: in vivo
In short: (§1)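 Rats received an IV infusion over 5-10 min through a jugular cannula at 2.5-3.5 mg/kg, in DMSO/aqueous buffer or propylene glycol/ethanol/water. Oral gavage used aqueous suspensions in HPMC or CMC with 0.4% Tween 80 and 0.5% benzyl alcohol. Carotid blood was sampled, and plasma was acetonitrile-precipitated and measured by LC/MS against plasma calibration standards. Values are averages of 2-3 determinations.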

[5] = Volume of distribution in Sprague-Dawley rat at 2.5 to 3.5 mg/kg, iv; type: ADME, organism-based; parameters: dose 2.5-3.5 mg/kg, route intravenous; details: in vivo; in short: as §1
Plasmodium berghei [6] = assay: Antiplasmodial activity against Plasmodium berghei infected in NMRI mice (Mus musculus) assessed as curing of parasitaemia at 3 mg/kg, perorally daily once for 3 consecutive days measured after 30 days post-infection; type: functional; details: route oral
In short: (§2)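 P. berghei-infected NMRI mice, in groups of five, were dosed orally at 3 mg/kg on days +1, +2 and +3 postinfection. Parasitemia reduction, survival time and cure were scored.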

Plasmodium berghei [7] = assay: Antiplasmodial activity against Plasmodium berghei infected in NMRI mice (Mus musculus) assessed as reduction of parasitaemia level at 3 mg/kg, perorally daily once for 3 consecutive days measured after 4 days post-infection; type: functional; parameters: scale not given: the % may be the effect or the level left; details: route oral; in short: as §2
[8] = Plasma clearance in Sprague-Dawley rat at 2.5 to 3.5 mg/kg, iv; type: ADME, organism-based; parameters: dose 2.5-3.5 mg/kg, route intravenous; in short: as §1
[9] = Half life in Sprague-Dawley rat at 2.5 to 3.5 mg/kg, iv; type: ADME, organism-based; parameters: dose 2.5-3.5 mg/kg, route intravenous; details: in vivo; in short: as §1
Plasmodium berghei [10] = assay: Antiplasmodial activity against Plasmodium berghei infected in NMRI mice (Mus musculus) assessed as mice (Mus musculus) survival days at 3 mg/kg, perorally daily once for 3 consecutive days measured after 4 days post-infection; type: functional; details: route oral; in short: as §2
[11] = Blood clearance in Sprague-Dawley rat at 2.5 to 3.5 mg/kg, iv; type: ADME, organism-based; parameters: dose 2.5-3.5 mg/kg, route intravenous; details: whole blood; in short: as §1

SMILES	Activity (Plasmodium berghei [1]) [%]	IC50 (Plasmodium falciparum [2]) [ng/mL]	IC50 (Plasmodium falciparum [3]) [ng/mL]	bioavailability [4] [%]	Vd [5] [L/kg]	Activity (Plasmodium berghei [6]) [%]	Activity (Plasmodium berghei [7]) [%]	clearance [8] [mL/min/kg]	half-life [9] [h]	Survival (Plasmodium berghei [10]) [days]	clearance [11] [mL/min/kg]
O=C(O)C[C@H]1CC[C@]2(CC1)OO[C@]1(O2)C2CC3CC(C2)CC1C3	95	34 (≈ 105 nM)	45 (≈ 140 nM)								
Cc1ccc(S(=O)(=O)O)cc1.NCCNC(=O)C[C@H]1CC[C@]2(CC1)OO[C@]1(O2)C2CC3CC(C2)CC1C3	99.9										
CC(C)(N)CNC(=O)NC[C@H]1CC[C@]2(CC1)OO[C@]1(O2)C2CC3CC(C2)CC1C3.Cc1ccc(S(=O)(=O)O)cc1	97	3.2	3.5								
CC(C)(N)Cn1nnnc1C[C@H]1CC[C@]2(CC1)OO[C@]1(O2)C2CC3CC(C2)CC1C3	98	2.3 (≈ 5.51 nM)	1.5 (≈ 3.59 nM)								
Cc1ccc(S(=O)(=O)O)cc1.NC1(CNC(=O)C[C@H]2CC[C@]3(CC2)OO[C@]2(O3)C3CC4CC(C3)CC2C4)CC1	99.9	0.4	0.52								
CC(C)(CN)CNC(=O)C[C@H]1CC[C@]2(CC1)OO[C@]1(O2)C2CC3CC(C2)CC1C3.CS(=O)(=O)O	99.9	0.46	0.49								
CC(C)(N)CNC(=O)N[C@H]1CC[C@]2(CC1)OO[C@]1(O2)C2CC3CC(C2)CC1C3.Cc1ccc(S(=O)(=O)O)cc1	63	8.4	6.2								
O=C(C[C@H]1CC[C@]2(CC1)OO[C@]1(O2)C2CC3CC(C2)CC1C3)N1CCN(CCO)CC1	96	1 (≈ 2.3 nM)	0.9 (≈ 2.07 nM)								
CC(C)(N)CNC(=O)[C@H]1CC[C@@]2(CC1)OO[C@@]1(O2)C2CC3CC(C2)CC1C3.Cc1ccc(S(=O)(=O)O)cc1	84	1.4	0.74								
NC(=O)CNC(=O)C[C@H]1CC[C@]2(CC1)OO[C@]1(O2)C2CC3CC(C2)CC1C3	99.6	3.9 (≈ 10.3 nM)	3.6 (≈ 9.51 nM)								
CC(C)(N)CNC(=O)CC[C@H]1CC[C@]2(CC1)OO[C@]1(O2)C2CC3CC(C2)CC1C3.Cc1ccc(S(=O)(=O)O)cc1	>99.9	0.55	0.82	32	12	0	>99.9	134	1	24.4	
CS(=O)(=O)N1CCN(C(=O)C[C@H]2CC[C@]3(CC2)OO[C@]2(O3)C3CC4CC(C3)CC2C4)CC1	<40										
Cc1ccc(S(=O)(=O)O)cc1.O=C(C[C@H]1CC[C@]2(CC1)OO[C@]1(O2)C2CC3CC(C2)CC1C3)N1CCNCC1	>99.9	0.21	0.24	37	25	0	>99.9	168	1.7		56.3
NC(=O)C1CCN(C(=O)C[C@H]2CC[C@]3(CC2)OO[C@]2(O3)C3CC4CC(C3)CC2C4)CC1	86		1.7 (≈ 3.93 nM)								
CC(C)(N)CNC(=O)OC[C@H]1CC[C@]2(CC1)OO[C@]1(O2)C2CC3CC(C2)CC1C3.Cc1ccc(S(=O)(=O)O)cc1	>99.9	0.22	0.36			0	>99.9			9.8	
O=CN1CCN(C(=O)C[C@H]2CC[C@]3(CC2)OO[C@]2(O3)C3CC4CC(C3)CC2C4)CC1	99.8	0.39 (≈ 0.932 nM)	0.63 (≈ 1.51 nM)								
CC(C)(N)CNC(=O)C[C@H]1CC[C@@]2(CC1)OO[C@@]1(O2)C2CC3CC(C2)CC1C3.Cc1ccc(S(=O)(=O)O)cc1	96	1.7	1.5	15	16			298	0.617		
